# pIC50: −log10 of the molar value.
# Columns and labels:
# Trypanosoma cruzi [1] = test: Concentration required to inhibit proliferation of the epimastigote form of Trypanosoma cruzi; format: functional, organism-based
# Summary of the method: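 T. cruzi epimastigotes (Y strain) at 28 °C in brain–heart infusion (37 g/L) with hemin (20 mg/L) and 10% newborn calf serum; inoculum (2–3) × 10⁶ cells/mL, 1 mL. Drugs at 1, 10, 50 and 100 μg/mL, each in quadruplicate, with a drug-free control. Growth read as absorbance at 600 nm; percent inhibition from the change in absorbance of drug-treated versus control cultures between start and end.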
# Trypanosoma cruzi [2] = test: Growth inhibition of the intracellular Trypanosoma cruzi was measured by no. of parasites per 100 myoblasts (T. cruzi ) after 72 hr (absence of compound); format: functional
# Trypanosoma cruzi [3] = test: Growth inhibition of the intracellular Trypanosoma cruzi was measured by counting percentage of myoblasts with Trypanosoma cruzi parasite after 24 hr (absence of compound); format: functional
# Trypanosoma cruzi [4] = test: Growth inhibition of the intracellular Trypanosoma cruzi was measured by no. of parasites per 100 myoblasts (T. cruzi ) after 72 hr at the concentration of 0.5 (ug/mL); format: functional
# Trypanosoma cruzi [5] = test: Growth inhibition of the intracellular Trypanosoma cruzi was measured by counting percentage of myoblasts with Trypanosoma cruzi parasite after 72 hr at the concentration of 0.1 (ug/mL); format: functional
# Trypanosoma cruzi [6] = test: Growth inhibition of the intracellular Trypanosoma cruzi was measured by no. of parasites per 100 myoblasts (T. cruzi ) after time gap of 24 hr (with out compound); format: functional
# Trypanosoma cruzi [7] = test: Growth inhibition of the intracellular Trypanosoma cruzi was measured by counting percentage of myoblasts with Trypanosoma cruzi parasite after 72 hr at the concentration of 0.5 (ug/mL); format: functional
# Trypanosoma cruzi [8] = test: Growth inhibition of the intracellular Trypanosoma cruzi was measured by no. of parasites per 100 myoblasts (T. cruzi ) after 48 hr at the concentration of 0.5 (ug/mL); format: functional
# Trypanosoma cruzi [9] = test: Growth inhibition of the intracellular Trypanosoma cruzi was measured by counting no. of parasites per 100 myoblasts (T. cruzi ) after 48 hr (absence of compound); format: functional
# Trypanosoma cruzi [10] = test: Growth inhibition of the intracellular Trypanosoma cruzi was measured by counting percentage of myoblasts with Trypanosoma cruzi parasite after time gap of 72 hr at the concentration of 1.0 ug/mL; format: functional
# Trypanosoma cruzi [11] = test: Growth inhibition of the intracellular Trypanosoma cruzi was measured by no. of parasites per 100 myoblasts (T. cruzi ) after time gap of 48 hr (with out compound); format: functional
# Trypanosoma cruzi [12] = test: Growth inhibition of the intracellular Trypanosoma cruzi was measured by no. of parasites per 100 myoblasts (T. cruzi ) after 72 hr at the concentration of 0.1 (ug/mL); format: functional
# Trypanosoma cruzi [13] = test: Growth inhibition of the intracellular Trypanosoma cruzi was measured by counting percentage of myoblasts with Trypanosoma cruzi parasite after time gap of 48 hr at the concentration of 5.0 ug/mL; format: functional
# Trypanosoma cruzi [14] = test: Growth inhibition of the intracellular Trypanosoma cruzi was measured by counting no. of parasites per 100 myoblasts (T. cruzi ) after 24 h (absence of compound); format: functional
# Trypanosoma cruzi [15] = test: Growth inhibition of the intracellular Trypanosoma cruzi was measured by counting percentage of myoblasts with Trypanosoma cruzi parasite after time gap of 72 hr at the concentration of 2.5 ug/mL; format: functional
# Trypanosoma cruzi [16] = test: Growth inhibition of the intracellular Trypanosoma cruzi was measured by no. of parasites per 100 myoblasts (T. cruzi ) after time gap of 48 hr at the concentration of 1.0 ug/mL; format: functional
# Trypanosoma cruzi [17] = test: Growth inhibition of the intracellular Trypanosoma cruzi was measured by no. of parasites per 100 myoblasts (T. cruzi ) after time gap of 72 hr at the concentration of 2.5 ug/mL; format: functional
# Trypanosoma cruzi [18] = test: Growth inhibition of the intracellular Trypanosoma cruzi was measured by counting percentage of myoblasts with Trypanosoma cruzi parasite after time gap of 48 hr (with out compound); format: functional
# Trypanosoma cruzi [19] = test: Growth inhibition of the intracellular Trypanosoma cruzi was measured by counting percentage of myoblasts with Trypanosoma cruzi parasite after time gap of 24 hr (with out compound); format: functional
# Trypanosoma cruzi [20] = test: Growth inhibition of the intracellular Trypanosoma cruzi was measured by no. of parasites per 100 myoblasts (T. cruzi ) after time gap of 72 hr (absence of compound); format: functional
# Trypanosoma cruzi [21] = test: Growth inhibition of the intracellular Trypanosoma cruzi was measured by no. of parasites per 100 myoblasts (T. cruzi ) after time gap of 48 hr at the concentration of 2.5 ug/mL; format: functional
# Trypanosoma cruzi [22] = test: Growth inhibition of the intracellular Trypanosoma cruzi was measured by no. of parasites per 100 myoblasts (T. cruzi ) after time gap of 48 hr at the concentration of 5.0 ug/mL; format: functional
# Trypanosoma cruzi [23] = test: Growth inhibition of the intracellular Trypanosoma cruzi was measured by counting percentage of myoblasts with Trypanosoma cruzi parasite after time gap of 72h( absence of compound); format: functional
# Trypanosoma cruzi [24] = test: Growth inhibition of the intracellular Trypanosoma cruzi was measured by counting percentage of myoblasts with Trypanosoma cruzi parasite after time gap of 48 hr at the concentration of 2.5 ug/mL; format: functional
# Trypanosoma cruzi [25] = test: Growth inhibition of the intracellular Trypanosoma cruzi was measured by counting percentage of myoblasts with Trypanosoma cruzi parasite after time gap of 48 hr at the concentration of 1.0 ug/mL; format: functional
# Trypanosoma cruzi [26] = test: Growth inhibition of the intracellular Trypanosoma cruzi was measured by counting percentage of myoblasts with Trypanosoma cruzi parasite after 72 hr (absence of compound); format: functional
# Trypanosoma cruzi [27] = test: Growth inhibition of the intracellular Trypanosoma cruzi was measured by no. of parasites per 100 myoblasts (T. cruzi ) after time gap of 72 hr at the concentration of 5.0 ug/mL; format: functional
# Trypanosoma cruzi [28] = test: Growth inhibition of the intracellular Trypanosoma cruzi was measured by counting percentage of myoblasts with Trypanosoma cruzi parasite after 48 hr (absence of compound); format: functional
# Trypanosoma cruzi [29] = test: Growth inhibition of the intracellular Trypanosoma cruzi was measured by no. of parasites per 100 myoblasts (T. cruzi ) after 48 hr at the concentration of 0.1 (ug/mL); format: functional
# Trypanosoma cruzi [30] = test: Growth inhibition of the intracellular Trypanosoma cruzi was measured by counting percentage of myoblasts with Trypanosoma cruzi parasite after 48 hr at the concentration of 1.0 (ug/mL); format: functional
# Trypanosoma cruzi [31] = test: Growth inhibition of the intracellular Trypanosoma cruzi was measured by counting percentage of myoblasts with Trypanosoma cruzi parasite after 48 hr at the concentration of 0.5 (ug/mL); format: functional
# Trypanosoma cruzi [32] = test: Growth inhibition of the intracellular Trypanosoma cruzi was measured by no. of parasites per 100 myoblasts (T. cruzi ) after time gap of 72 hr at the concentration of 1.0 ug/mL; format: functional
# Trypanosoma cruzi [33] = test: Growth inhibition of the intracellular Trypanosoma cruzi was measured by counting percentage of myoblasts with Trypanosoma cruzi parasite after time gap of 72 hr at the concentration of 5.0 ug/mL; format: functional
# Trypanosoma cruzi [34] = test: Growth inhibition of the intracellular Trypanosoma cruzi was measured by no. of parasites per 100 myoblasts (T. cruzi ) after 72 hr at the concentration of 1.0 (ug/mL); format: functional
# Trypanosoma cruzi [35] = test: Growth inhibition of the intracellular Trypanosoma cruzi was measured by counting percentage of myoblasts with Trypanosoma cruzi parasite after 48 hr at the concentration of 0.1 (ug/mL); format: functional
# Trypanosoma cruzi [36] = test: Growth inhibition of the intracellular Trypanosoma cruzi was measured by no. of parasites per 100 myoblasts (T. cruzi ) after 48 hr at the concentration of 1.0 (ug/mL); format: functional
# Trypanosoma cruzi [37] = test: Growth inhibition of the intracellular Trypanosoma cruzi was measured by counting percentage of myoblasts with Trypanosoma cruzi parasite after 72 hr at the concentration of 1.0 (ug/mL); format: functional
structure (smiles),measurement,setting,value
CCNC(=O)SCCOc1ccc(Oc2ccccc2)cc1,pIC50,Trypanosoma cruzi [1],4.77
Brc1ccc(Oc2ccc(OCCOC3CCCCO3)cc2)cc1 (stereo not given),pIC50,Trypanosoma cruzi [1],4.07
C=CCOc1ccc(Oc2ccc(C(=O)c3ccccc3)cc2)cc1,pIC50,Trypanosoma cruzi [1],< 3.48
C=CCOc1ccc(Oc2ccc(C(C)=O)cc2)cc1,pIC50,Trypanosoma cruzi [1],3.52
N#CSCCOc1ccc(Oc2ccccc2)cc1,R,Trypanosoma cruzi [2],578.5%
same,Myoblasts with parasites,Trypanosoma cruzi [3],26%
same,R,Trypanosoma cruzi [4],124.5%
same,Myoblasts with parasites,Trypanosoma cruzi [5],15.5%
same,R,Trypanosoma cruzi [6],85%
same,Myoblasts with parasites,Trypanosoma cruzi [7],12.5%
same,R,Trypanosoma cruzi [8],98%
same,R,Trypanosoma cruzi [9],239.5%
same,Myoblasts with parasites,Trypanosoma cruzi [10],16.3%
same,R,Trypanosoma cruzi [11],270.5%
same,R,Trypanosoma cruzi [12],238%
same,Myoblasts with parasites,Trypanosoma cruzi [13],19.8%
same,R,Trypanosoma cruzi [14],91.8%
same,Myoblasts with parasites,Trypanosoma cruzi [15],17%
same,R,Trypanosoma cruzi [16],59.3%
same,R,Trypanosoma cruzi [17],76.3%
same,Myoblasts with parasites,Trypanosoma cruzi [18],31.5%
same,Myoblasts with parasites,Trypanosoma cruzi [19],38%
same,R,Trypanosoma cruzi [20],733.5%
same,R,Trypanosoma cruzi [21],57%
same,R,Trypanosoma cruzi [22],48%
same,Myoblasts with parasites,Trypanosoma cruzi [23],24.8%
same,Myoblasts with parasites,Trypanosoma cruzi [24],20.3%
same,Myoblasts with parasites,Trypanosoma cruzi [25],20.5%
same,Myoblasts with parasites,Trypanosoma cruzi [26],27.5%
same,R,Trypanosoma cruzi [27],28%
same,Myoblasts with parasites,Trypanosoma cruzi [28],21.5%
same,R,Trypanosoma cruzi [29],218%
same,Myoblasts with parasites,Trypanosoma cruzi [30],19.3%
same,Myoblasts with parasites,Trypanosoma cruzi [31],18.3%
same,R,Trypanosoma cruzi [32],85.5%
same,Myoblasts with parasites,Trypanosoma cruzi [33],8.3%
same,R,Trypanosoma cruzi [34],63.5%
same,pIC50,Trypanosoma cruzi [1],5.66
same,Myoblasts with parasites,Trypanosoma cruzi [35],22%
same,R,Trypanosoma cruzi [36],69.3%
same,Myoblasts with parasites,Trypanosoma cruzi [37],15%
CC1CS(=O)(=O)CCN1/N=C/c1ccc([N+](=O)[O-])o1 (stereo not given) [NIFURTIMOX],R,Trypanosoma cruzi [2],321%
same,Myoblasts with parasites,Trypanosoma cruzi [3],34.5%
same,R,Trypanosoma cruzi [9],155%
same,R,Trypanosoma cruzi [14],80.25%
same,Myoblasts with parasites,Trypanosoma cruzi [26],20%
same,Myoblasts with parasites,Trypanosoma cruzi [28],16.25%
same,Myoblasts with parasites,Trypanosoma cruzi [30],14%
same,R,Trypanosoma cruzi [34],70.5%
same,pIC50,Trypanosoma cruzi [1],5.07
same,R,Trypanosoma cruzi [36],64.5%
same,Myoblasts with parasites,Trypanosoma cruzi [37],12.5%
N#CSCCOc1ccc(OCc2ccccc2)cc1,pIC50,Trypanosoma cruzi [1],5.09
C=CCSC(=S)OCCOc1ccc(Oc2ccccc2)cc1,pIC50,Trypanosoma cruzi [1],4.02
C=CCOc1ccc(Sc2ccccc2)cc1,pIC50,Trypanosoma cruzi [1],3.49
Clc1ccc(OCCOC2CCCCO2)c(Cl)c1 (stereo not given),pIC50,Trypanosoma cruzi [1],4.03
CCSC(=O)OC/C=C(\C)CCC=C(C)C,pIC50,Trypanosoma cruzi [1],3.53
C=CCOc1ccc(Oc2ccccc2)cc1Br,pIC50,Trypanosoma cruzi [1],3.74
CCSC(=O)SCCOc1ccc(Oc2ccccc2)cc1,pIC50,Trypanosoma cruzi [1],4.42
c1ccc(Cc2ccc(OCCOC3CCCCO3)cc2)cc1 (stereo not given),pIC50,Trypanosoma cruzi [1],3.55
CCOC(=O)SCCOc1ccc(Oc2ccccc2)cc1,pIC50,Trypanosoma cruzi [1],4.82
C/C=C/Oc1ccc(Oc2ccccc2)cc1,pIC50,Trypanosoma cruzi [1],< 3.36
Brc1cc(Oc2ccccc2)ccc1OCCOC1CCCCO1 (stereo not given),pIC50,Trypanosoma cruzi [1],4.17
N#CSCCCOc1ccc(Oc2ccccc2)cc1,pIC50,Trypanosoma cruzi [1],5.46
c1ccc(COc2ccc(OCCOC3CCCCO3)cc2)cc1 (stereo not given),pIC50,Trypanosoma cruzi [1],3.92
CCOC(=S)SCCOc1ccc(Oc2ccccc2)cc1,pIC50,Trypanosoma cruzi [1],4.38
CC(C)COC(=O)SCCOc1ccc(Oc2ccccc2)cc1,pIC50,Trypanosoma cruzi [1],4.72
CCSC(=O)OC/C=C(\C)CCC1OC1(C)C (stereo not given),pIC50,Trypanosoma cruzi [1],< 3.42
C=CCOc1ccc(Oc2ccccc2)cc1Cl,pIC50,Trypanosoma cruzi [1],< 3.60
C=CCOc1ccc(Oc2ccccc2)cc1[N+](=O)[O-],pIC50,Trypanosoma cruzi [1],3.73
N#CSCCOc1ccc(Cc2ccccc2)cc1,pIC50,Trypanosoma cruzi [1],4.87
C=CCOc1ccc(Oc2ccc([N+](=O)[O-])cc2)cc1,pIC50,Trypanosoma cruzi [1],3.64
C=CCOc1ccc(Oc2ccc(Br)cc2)cc1,pIC50,Trypanosoma cruzi [1],< 3.60
C=CCOc1ccc(Oc2ccc(Cl)cc2)cc1,pIC50,Trypanosoma cruzi [1],< 3.60
C=CCOc1ccc(Cl)cc1Cl,pIC50,Trypanosoma cruzi [1],3.55
C=CCOc1ccc(Oc2ccccc2)cc1NC(C)=O,pIC50,Trypanosoma cruzi [1],4.01
C=CCOc1ccc(Oc2ccccc2)cc1I,pIC50,Trypanosoma cruzi [1],4.04
C=CCOc1ccc(Oc2ccccc2)cc1,pIC50,Trypanosoma cruzi [1],3.66
c1ccc(Oc2ccc(OCC3CS3)cc2)cc1 (stereo not given),pIC50,Trypanosoma cruzi [1],5.41
Clc1cc(Oc2ccccc2)ccc1OCCOC1CCCCO1 (stereo not given),pIC50,Trypanosoma cruzi [1],3.84
